Measurements reported in paper PMC3928098 (Leukemia, 2013).

Key:
MM.1S cells [1] = test: RNA synthesis assay, [5'-3H]uridine incorporation, MM.1S; format: cell-based, human
MM.1S cells xenograft = test: MM xenograft murine model, anti-MM activity; format: in vivo, CB-17 SCID mice; details: for maximum TGI (%): day 14 following end of treatment
Outline: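 SCID mice were irradiated, then inoculated s.c. in the upper back 24 h later with MM.1S cells (2.5 × 10⁶ in methods; 3 × 10⁶ in 100 uL RPMI in legend). At ~100 mg tumour, mice were randomised to test compound in D5W pH5.2 or D5W vehicle, IV tail vein daily ×5 (n=8, 9, 10). Calipers every other day; volume = ½·L·W². TGI = 100 − T/C%; log10 cell kill from growth delay and doubling time; survival timed from first treatment day.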

Fms = details: read-out: IC50 Fms; in vitro cell-free kinase assay; cited from earlier work
[2] = tested on: MM cell lines (MM.1S, MM.1R, H929, U266, OPM1, RPMI); test: MTT cell viability assay in MM cell lines; format: cell-based; details: Homo sapiens
Outline: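 MM lines were grown in RPMI-1640 with 10% FBS, 2 mM L-glutamine and pen/strep, then treated with test compound (0–100 nM) for 24 and 48 h. MTT was added for 4 h at 37°C and dissolved in acidified isopropanol. Absorbance was read at 570 nm, corrected at 630 nm, with triplicate cultures.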

[3] = MM xenograft murine model, body weight and toxicity; format: in vivo, CB-17 SCID mice
Outline: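 MM.1S s.c. xenografts in irradiated SCID mice; test compound at 30 or 40 mg/kg, or D5W pH5.2 vehicle, given IV by tail vein daily for 5 days once tumours reached ~100 mg. Body weight and tumour size were recorded every alternate day. Mice were euthanised by CO2 if tumour exceeded 2 cm or ulcerated.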

[4] = tested on: primary tumor cells from MM patients (CD138+); test: MTT viability of primary tumor cells from MM patients; format: cell-based, human; details: 0-100nM, MTT at 48h
Outline: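 Bone marrow mononuclear cells from MM patient aspirates were separated on Ficoll-Hipaque, and plasma cells were purified by anti-CD138 magnetic bead positive selection. Cells were cultured with test compound (0–100 nM) and viability was read by MTT at 48 h (570/630 nm). Values are means ±SD of triplicate cultures.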

[5] = tested on: p53 knockdown MM.1S cells; test: MTT viability of p53 shRNA knockdown MM.1S; format: cell-based, human; details: p53 shRNA-transduced MM.1S versus control, MTT 48h
Outline: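 MM.1S cells were transduced with lentiviral shTP53 or empty-vector particles in medium with polybrene (8 μg/ml), and medium was refreshed at 24 h. Infection was checked at 72 h by puromycin (2 μg/ml) sensitivity against parental cells, using MTT. Transduced cells were then exposed to test compound and viability was read by MTT, in triplicate cultures.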

[6] = tested on: U266, OPM1, and RPMI MM cell lines; test: RNA synthesis assay in p53-mutated MM cell lines; format: cell-based, human; details: 0-100nM, 24h
Outline: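 p53-mutant U266, OPM1 and RPMI cells (2–3 × 10³/well) were treated at 37°C with test compound (0–100 nM) for 2 and 24 h. [5′-³H]uridine was then added, and cells were harvested and counted by scintillation. Values are means ±SD of triplicate cultures.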

cyclin B1-CDK1 (K1/B1) = details: read-out: IC50 K1/B1; in vitro cell-free kinase assay; cited from earlier work
healthy donor PBMCs = test: cytotoxicity in healthy donor PBMCs; format: cell-based, human; details: compared with tumor cells from MM patients, 50nM
Outline: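 PBMCs were obtained from healthy volunteer blood by Ficoll-Hipaque gradient separation before exposure to test compound.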

MM.1S cells [7] = test: NAD+/NADH quantification assay; format: cell-based, human; details: 50nM
Outline: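 MM.1S cells were cultured with 50 nM test compound and 5 × 10⁵ cells were extracted. For total NAD, extract was incubated with NAD Cycling Mix for 5 min at RT to convert NAD+ to NADH. For NADH, extract was heated at 60°C for 30 min to decompose NAD+. Developer was added for 40 min in the dark and read at 450 nm, in duplicate. Ratio = (NADt − NADH)/NADH.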

cyclin H-CDK7 (K7/H) [8] = test: in vitro cell-free kinase assay, cyclin H-CDK7; format: biochemical; details: in vitro kinase assays, compared with CDK 1, 2, 3, 4, 5 and 9
p35-CDK5 (K5/p35) = details: read-out: IC50 K5/p35; in vitro cell-free kinase assay; cited from earlier work
MEK1 = details: read-out: IC50 MEK1; in vitro cell-free kinase assay; cited from earlier work
[9] = tested on: p53 DNA binding activity in MM.1S cells; test: sequence specific p53 DNA binding assay; format: cell-based, human; details: 50nM, 4h
Outline: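 MM.1S cells were cultured with medium or 50 nM test compound for 1, 4 and 8 h, and nuclear proteins were then isolated. Extracts were incubated overnight in wells coated with dsDNA carrying the p53 response element. Bound p53 was detected with an anti-p53 primary antibody and an HRP-linked secondary, read colorimetrically at 450 nm, in triplicate.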

cyclin E-CDK3 (K3/E) = details: read-out: IC50 K3/E; in vitro cell-free kinase assay; cited from earlier work
Jak2 = details: read-out: IC50 Jak2; in vitro cell-free kinase assay; cited from earlier work
cyclin E-CDK2 (K2/E) = details: read-out: IC50 K2/E; in vitro cell-free kinase assay; cited from earlier work
cyclin D3-CDK6 (K6/D3) [10] = details: read-out: IC50 K6/D3; in vitro cell-free kinase assay; cited from earlier work
cyclin H-CDK7 (K7/H) [11] = details: read-out: IC50 K7/H; in vitro cell-free kinase assay; cited from earlier work
AMPK = details: read-out: IC50 AMPK; in vitro cell-free kinase assay; cited from earlier work
GSK-3β = details: read-out: IC50 GSK-3β; in vitro cell-free kinase assay; cited from earlier work
[12] = tested on: p-RNAPII S2/S5 in MM cell lines; test: western blot of phosphorylated RNAPII S2/S5; format: cell-based, human; details: 0-8h, 25-100nM, all tested MM cell lines, immunoblot
Outline: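 MM cell lines were exposed to test compound (0–100 nM) for 1, 4 and 8 h. Whole-cell lysates were run on SDS-PAGE and transferred to nitrocellulose. Blots were probed with phosphospecific antibodies to RNAPII S2/S5 and re-probed for actin, tubulin or GAPDH as loading controls.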

[13] = tested on: miR-21-3p, miR-19a-5p, miR-92a-1-5p in U266 and OPM1 cells; test: TaqMan specific miRNA assays; format: cell-based, human; details: 50nM for 8h
Outline: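 U266, OPM1 and RPMI cells were cultured for 8 h in medium alone or with 50 nM test compound. Total RNA was isolated with a mirVana kit. miR-21-3p, miR-19a-5p and miR-92a-1-5p were quantified with target-specific TaqMan MicroRNA Assays following the manufacturer's protocol.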

MM.1S cells [14] = test: DNA synthesis assay, [3H-TdR] uptake; format: cell-based, human; details: BMSCs-stimulated MM.1S cells
Outline: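 MM.1S cells (2–3 × 10³/well) were plated alone or with patient-derived BMSCs and exposed to varying test compound concentrations for 8 and 24 h at 37°C. [³H-TdR] ([…]) was pulsed in the last 8 h. Cells were harvested and counted by scintillation. Values are means ±SD of triplicate cultures.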

MM.1S cells [15] = test: cell cycle analysis by PI flow cytometry; format: cell-based, human; details: 50nM, 12h
Outline: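 MM.1S cells (1 × 10⁶) were cultured in medium or with 50 nM test compound for 12 and 24 h, then washed in ice-cold PBS. They were fixed in 100% ethanol for 1 h at 4°C, treated with RNase for 30 min at 37°C, and stained with propidium iodide. Cell cycle profiles were acquired by flow cytometry and modelled for phase distribution.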

C-src = details: read-out: IC50 C-src; in vitro cell-free kinase assay; cited from earlier work
cyclin D3-CDK6 (K6/D3) [16] = test: in vitro cell-free kinase assay, cyclin D3-CDK6; format: biochemical; details: in vitro kinase assays, compared with CDK 1, 2, 3, 4, 5 and 9
TAK1 = details: read-out: IC50 TAK1; in vitro cell-free kinase assay; cited from earlier work
cyclin D1-CDK4 (K4/D1) = details: read-out: IC50 K4/D1; in vitro cell-free kinase assay; cited from earlier work
cyclin T1-CDK9 (K9/T1) = details: read-out: IC50 K9/T1; in vitro cell-free kinase assay; cited from earlier work
MM.1S cells [17] = test: annexin V-PI apoptosis detection; format: cell-based, human; details: 50nM, 12 hours
Outline: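 MM.1S cells (1 × 10⁶) were exposed to 50 nM test compound or medium for 12–24 h. Cells were stained with annexin V-FITC and PI for 15 min, and annexin V+/PI+ apoptotic cells were counted by flow cytometry.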

OC[C@H]1OC(n2cnc3cc(Cl)c(Cl)cc32)[C@H](O)[C@@H]1O (stereo partly drawn) [DRB, 5,6-Dichloro-1—D-ribofuranosylbenzimidazole, reference compound]
effect on RNA synthesis (MM.1S cells [1]; MM.1S, 2h, Suppl. Fig. S3): significantly inhibited RNA synthesis

COCCN1CCN(Cc2ccc(-c3n[nH]c4c3C(=O)c3c(NC(=O)NN5CCOCC5)cccc3-4)cc2)CC1.Cl.Cl [RGB-286638, 1-(3-{4-[4-(2-Methoxyethyl)-piperazin-1-ylmethyl]-phenyl}-4-oxo-1,4-dihydroindeno[1,2-c]pyrazol-5-yl)-3-morpholin-4-yl-urea dihydrochloride]
maximum TGI (%) (MM.1S cells xenograft; 30 mg/kg IV daily for 5 days): 85.06% | maximum TGI (%) (MM.1S cells xenograft; 40 mg/kg IV daily for 5 days): 86.34% | log10 cell kill (LCK Td: 4.5 days) (MM.1S cells xenograft; both treated groups (30 mg/kg and 40 mg/kg IV, 5 days)): 1.6 | survival, first death (MM.1S cells xenograft; both treated groups (30 and 40 mg/kg), controls day 24): 43 days | IC50 (Fms): 1 nM | EC50 ([2]; 48 h, read-out: EC50, viability by MTT assay): 20 to 70 nM | IC50 ([2]; read-out: IC50, MM cell proliferation): 50 to 100 nM | reduction of total level of transcripts (MM.1S cells [1]; BMSCs-stimulated MM.1S cells, 8h): ~ 50% | effect on transcription (MM.1S cells [1]; BMSCs-stimulated MM.1S cells, 24h): blocked transcription | reduction of RNA synthesis (MM.1S cells [1]; MM.1S, 50nM or 100nM, two hours): 50% | maximum percentage of body weight (BW) loss ([3]; 30mg/kg dosage schedule, day 5): 8.4% | maximum percentage of body weight (BW) loss ([3]; 40 mg/kg dosing, day 15): 9.9% | toxic deaths ([3]; 30 and 40 mg/kg IV daily for 5 days): No toxic deaths | cytotoxicity in primary tumor cells from MM patients [4]: comparable cytotoxicity to MM cell lines | cells rescued from RGB-286638-induced cell death by p53 knockdown [5]: 14% | effect on RNA synthesis [6]: significant inhibition | IC50 (cyclin B1-CDK1 (K1/B1)): 2 nM | cytotoxicity in healthy donor PBMCs (healthy donor PBMCs): less cytotoxicity | NADH depletion (MM.1S cells [7]): 50% | NADt depletion (MM.1S cells [7]): 30% | fold less active against CDK 7 (cyclin H-CDK7 (K7/H) [8]): 44 fold | IC50 (p35-CDK5 (K5/p35)): 5 nM | IC50 (MEK1): 54 nM | p53 sequence specific DNA binding [9]: increased p53 DNA binding | IC50 (cyclin E-CDK3 (K3/E)): 5 nM | IC50 (Jak2): 50 nM | IC50 (cyclin E-CDK2 (K2/E)): 3 nM | IC50 (cyclin D3-CDK6 (K6/D3) [10]): 55 nM | IC50 (cyclin H-CDK7 (K7/H) [11]): 44 nM | IC50 (AMPK): 41 nM | IC50 (GSK-3β): 3 nM | effect on p-RNAPII S2/S5 [12]: rapid downregulation | miR-21-3p, miR-19a-5p, and miR-92a-1-5p levels [13]: significantly reduced | reduction in DNA synthesis (MM.1S cells [14]; 8h): 60% | effect on MM.1S proliferation (MM.1S cells [14]; 24h): complete block | effect on cell cycle (MM.1S cells [15]): G1 and G2/M cell cycle arrest | IC50 (C-src): 25 nM | fold less active against CDK 6 (cyclin D3-CDK6 (K6/D3) [16]): 55 fold | IC50 (TAK1): 5 nM | IC50 (cyclin D1-CDK4 (K4/D1)): 4 nM | IC50 (cyclin T1-CDK9 (K9/T1)): 1 nM | apoptotic MM cells, Annexin/PI staining (MM.1S cells [17]): 25%
